Cytotoxicity data for 97 molecules are collected here from ChEMBL document CHEMBL4513216, “Probing the Open Global Health Chemical Diversity Library for Multistage-Active Starting Points for Next-Generation Antimalarials” (ACS Infect Dis, 2020).

This data set is described as follows: Toxicity liver stage against HepG2, at 10uM. The arrangement: test concentration 10 uM, cell line HepG2-A16-CD81EGFP. Conditions: human, HepG2-A16-CD81EGFP cells; read-out: INHIBITION
Type of data set: cell-based. The procedure, abridged:
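Uninfected HepG2-A16-CD81EGFP cells, 3 × 10^3 per well, 1536-well, plated on prespotted compound at 10 μM final, parasite-free screening media added to match infected plates; puromycin 10 μM positive, DMSO 0.5% negative; run in parallel with 48 h PbLuc assay at 37 °C, 5% CO2; viability by CellTiter-Glo luminescence, normalized to controls.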
Consider `CC(C)(C)SCC(=O)NCCc1csc(N2CCCC2)n1`, for which the cytotoxicity at 10 µM turned out to be 8.74%.

On to `O=C(c1ccc(Cl)s1)N1CCC2(CNS(=O)(=O)c3cnccc3O2)C1` (configuration not stated), for which the cytotoxicity at 10 µM was 15.5%.

Turning to `O=C(c1c(O)cnc2ccccc12)N1CCN(CC(F)F)CC1`, the cytotoxicity at 10 µM is -2.22%.

`O=C(CCc1ccc(Cl)s1)N1CCCC(n2cncn2)C1` (configuration not stated): the cytotoxicity at 10 µM is -7.7%.

As to `COc1cc(CNCCn2cc(C)cn2)cc2c1OCCO2`, the cytotoxicity at 10 µM was -9.07%.

In the case of `Cc1cccc(CCC(=O)Nc2cccnc2N2CCC(O)CC2)c1`, the cytotoxicity at 10 µM was -2.25%.

For `CN1CCOC(CNCc2nc(-c3ccccc3)cs2)C1` (configuration not stated), the cytotoxicity at 10 µM was -11.5%.

Regarding `CCCNCc1ccc(OCc2ccc3c(c2)OCCO3)cc1`, the cytotoxicity at 10 µM is 3.49%.

With `CN(C)C[C@H]1C[C@@H]2CN(Cc3ccco3)C[C@@H]2O1`, the cytotoxicity at 10 µM was -1.66%.

Take `CCc1cnc(CNC(=O)NCCc2ccc(O)cc2)s1`: the cytotoxicity at 10 µM was determined as 2.31%.

As to `Nc1ncc(-c2csc(NC(=O)C[C@H]3COCCN3)n2)cn1`, the cytotoxicity at 10 µM is -2.83%.

`CCc1csc(CCNC(=O)C2CC(=O)N(C(C)C)C2)n1` (configuration not stated): the cytotoxicity at 10 µM is -11.9%.

As for `Cc1noc(-c2ccnc(N3CCCN(C4CCOCC4)CC3)c2)n1`, the cytotoxicity at 10 µM is -2.85%.

Consider `Cc1cc(C)cc(OCCN2CCn3c(C)nnc3C2)c1`, for which the cytotoxicity at 10 µM is -9.08%.

For the molecule `NC(=O)CN1CCCN(C(=O)c2ccc(SC(F)F)cc2)CC1`, the cytotoxicity at 10 µM is -6.08%.

For `CCS(=O)(=O)N1C[C@@H](O)[C@H](N(C)Cc2ccc(F)cc2)C1`, the cytotoxicity at 10 µM turned out to be 4.54%.

Take `NC(=O)C1CCN(C(=O)CCCc2nnc(-c3ccccc3)o2)CC1`: the cytotoxicity at 10 µM was -13.2%.

Regarding `CN1CCCC(CNC(=O)CN(C)S(=O)(=O)c2cccnc2)C1` (configuration not stated), the cytotoxicity at 10 µM turned out to be 9.45%.

`Cc1cc(C(=O)O)cc(S(=O)(=O)Nc2ccc3c(c2)OCCO3)c1C`: the cytotoxicity at 10 µM was -3.95%.

As for `COc1ccc(F)cc1C(C(=O)O)N1CCSCC1` (configuration not stated), the cytotoxicity at 10 µM is -4.2%.

As to `CCC(=O)N1CCCc2c(cnn2C)C1`, the cytotoxicity at 10 µM came to 3.12%.

On to `OCC1(O)CCCN(Cc2ccc(-c3cc[nH]n3)s2)CC1` (configuration not stated), for which the cytotoxicity at 10 µM was -141%.

`CN(C)CC(=O)N1CCc2ncnc(-c3ccoc3)c2CC1`: the cytotoxicity at 10 µM was -7.36%.

With `NC(=O)NC(=O)CCN1CCCN(c2nccs2)CC1`, the cytotoxicity at 10 µM was determined as 11.1%.

For `CC(C)n1cnnc1CN(C)C(=O)c1ccc[nH]1`, the cytotoxicity at 10 µM is -0.371%.

For `O=S(=O)(c1cccs1)N1CCCCC1c1ccn[nH]1` (configuration not stated), the cytotoxicity at 10 µM is -3%.

As to `Cc1cccc(NC(=O)[C@@H]2CCCN2Cc2ccccc2C#N)n1`, the cytotoxicity at 10 µM is -4.11%.

Regarding `Cn1cnc(S(=O)(=O)N2CCCc3cccc(F)c32)c1Cl`, the cytotoxicity at 10 µM is -4.63%.

Consider `CN1CCC(c2nnc(CN3CCC(O)CC3)n2C)CC1`, for which the cytotoxicity at 10 µM was -8.94%.

Take `COc1ccccc1CN1C[C@@H]2COC[C@]2(COCc2ccncc2)C1`: the cytotoxicity at 10 µM is -70.9%.

On to `CCc1cc(=O)n(CC(=O)N2CCC(C)CC2)c(-c2cccc(F)c2)n1`, for which the cytotoxicity at 10 µM amounted to 7.63%.

Consider `O=C(NC1CCN(C2CC2)CC1)N1CCN(c2cnccn2)CC1`, for which the cytotoxicity at 10 µM was -6.97%.

As to `Cc1cc(-c2ccncc2)ccc1OCC(N)=O`, the cytotoxicity at 10 µM amounted to 18.1%.

Consider `O=C(CSC1CCCC1)N1CCN(C(=O)C2CC2c2cccs2)CC1` (configuration not stated), for which the cytotoxicity at 10 µM amounted to 4.48%.

`Cc1cc(CN2CCN(C(=O)CCc3cccs3)CC2)on1`: the cytotoxicity at 10 µM is -5%.

For `CN(C)C(CNC(=O)OCC(F)(F)F)c1ccsc1` (configuration not stated), the cytotoxicity at 10 µM was -44.4%.

On to `c1cc(CN2CCOC[C@H]2c2nc(-c3ccncc3)c[nH]2)ccn1`, for which the cytotoxicity at 10 µM was -2.65%.

In the case of `COCCN1C[C@H]2CCN(c3ncccn3)CC[C@H]2S1(=O)=O`, the cytotoxicity at 10 µM is -2.2%.

Regarding `CCN(CC)CCCNCc1cc2cc(C)cc(C)c2[nH]c1=O`, the cytotoxicity at 10 µM stood at 7.63%.

For the molecule `O=C1NCC2(CCCN(Cc3ccc(Cl)s3)C2)Oc2ccccc21` (configuration not stated), the cytotoxicity at 10 µM was found to be 8.69%.

On to `CN(Cc1ccccc1)CC(O)Cn1cnc2c(cnn2C)c1=O` (configuration not stated), for which the cytotoxicity at 10 µM was determined as 1.53%.

For `O=C(NC1CCc2ccccc2C1)N1CCN(C(=O)C2CCC2)CC1` (configuration not stated), the cytotoxicity at 10 µM was -5.59%.

In the case of `COC(=O)C(NC(=O)CCc1ccco1)c1cc(F)ccc1F` (configuration not stated), the cytotoxicity at 10 µM was -0.448%.

For `Cc1nc(C2CCCNC2)cc(N(C)CCc2ccccc2)n1` (configuration not stated), the cytotoxicity at 10 µM is -1.36%.

Consider `COc1ccc(-c2cnc(CN3CCCC3Cn3cncn3)o2)cc1` (configuration not stated), for which the cytotoxicity at 10 µM was found to be 3.41%.

Take `Fc1ccc(CN2C[C@@H]3OCCN(CCN4CCCC4)[C@@H]3C2)cc1`: the cytotoxicity at 10 µM was -3.58%.

On to `CO[C@@H]1CC[C@H]2[C@H]1OCCN2C(=O)c1ccco1`, for which the cytotoxicity at 10 µM was -148%.

With `COc1cc(CCC(=O)NCC2CC2)ccc1OCC(F)(F)F`, the cytotoxicity at 10 µM was -4.81%.

In the case of `COc1cccc(OCC2CCCN(C(=O)c3ncoc3C3CC3)C2)c1` (configuration not stated), the cytotoxicity at 10 µM was found to be 3.79%.

Take `N#CC1(C(=O)Nc2ccc(OC(F)F)cc2)CCCC1`: the cytotoxicity at 10 µM is -11.1%.

For the molecule `Oc1cc(-c2ccccn2)nc(C2CCN(Cc3ccncc3)CC2)n1`, the cytotoxicity at 10 µM was -7.56%.

For the molecule `Cc1cc(C(F)(F)F)nc(CNC(=O)C2CCCCCN2C)n1` (configuration not stated), the cytotoxicity at 10 µM is -46%.

As for `CN(CCc1ccncc1)C(=O)C1CSCN1C(=O)C1CCCC1` (configuration not stated), the cytotoxicity at 10 µM was -7.39%.

In the case of `CCCC1(CNCc2ncc[nH]2)CCC1`, the cytotoxicity at 10 µM was 2.24%.

On to `CN1CCC(CNC(=O)NCc2ccc(N(C)C)cc2)CC1`, for which the cytotoxicity at 10 µM is -1.42%.

Regarding `O=C1COc2cc(C(=O)N3CCCC(n4ccnc4)C3)ccc2N1` (configuration not stated), the cytotoxicity at 10 µM is 1.75%.

In the case of `O=C(O)[C@@H]1CN(C2CCOCC2)C[C@H]1C1CC1`, the cytotoxicity at 10 µM is -160%.

As to `CN(C)c1nccc(CNC(=O)NC(C)(C)C)n1`, the cytotoxicity at 10 µM was -7.36%.

On to `Cc1nn(C)c(N2CCOCC2)c1CNCc1ccc(Cl)s1`, for which the cytotoxicity at 10 µM worked out at 4.09%.

As for `O=C(c1cc[nH]n1)N1CCc2ccc(S(=O)(=O)N3CCOCC3)cc2C1`, the cytotoxicity at 10 µM was found to be 5.18%.

As to `C/C=C(\C)CN1C[C@H](c2cccc(OC)c2)[C@@H](N)C1`, the cytotoxicity at 10 µM worked out at 3.49%.

For `Cn1ccnc1COc1ccc(CN2CCC(C(N)=O)CC2)cc1`, the cytotoxicity at 10 µM is -4.47%.

Consider `COc1ccc(CN2CCCN(C(=O)C(C)n3ccnc3)CC2)cc1` (configuration not stated), for which the cytotoxicity at 10 µM is -14.1%.

In the case of `CCc1c(C)sc2c1c(N)nc(=O)n2CCN1CCOCC1`, the cytotoxicity at 10 µM stood at 1.17%.

In the case of `CNC(=O)CN1CCN(C(=O)Nc2ccc(C)s2)CC1`, the cytotoxicity at 10 µM was -13.3%.

On to `O=S(=O)(N[C@H]1CC[C@H]1NC1Cc2ccccc2C1)c1cccnc1`, for which the cytotoxicity at 10 µM was found to be 1.24%.

For `CCC(Nc1cccc(OC)c1)C(=O)N(CCO)Cc1nccs1` (configuration not stated), the cytotoxicity at 10 µM stood at 3.94%.

In the case of `Cc1nn(C)cc1-c1ccnc(N(C)Cc2cnn(C)c2)n1`, the cytotoxicity at 10 µM worked out at 19.9%.

Turning to `CCc1c(C)nn(CCNC(=O)c2csc(C)n2)c1C`, the cytotoxicity at 10 µM is -2.78%.

On to `CC(NC(=O)CSCC#N)c1ccc(Cl)cc1` (configuration not stated), for which the cytotoxicity at 10 µM is -2.13%.

With `COCCC1(CO)CCCN(Cc2cc(C(F)(F)F)ccc2F)C1` (configuration not stated), the cytotoxicity at 10 µM is -141%.

As for `COCCn1cc(NC(=O)NCC(C)N2CCOCC2)cn1` (configuration not stated), the cytotoxicity at 10 µM turned out to be 1.18%.

With `Cn1cc(CNc2cnn(CC3CCCO3)c2)c(-c2ccncc2)n1` (configuration not stated), the cytotoxicity at 10 µM is 4.4%.

Take `CN(C)CCN1CCCC12CCN(C(=O)c1ccoc1)CC2`: the cytotoxicity at 10 µM was -1.83%.

For the molecule `COc1ccc(CN(C)CC2CCCN2c2cccnn2)cc1F` (configuration not stated), the cytotoxicity at 10 µM is 4.48%.

With `CC(C)n1c2ccccc2c2c1cc(C(=O)NC1CC1)n2C(=O)N(C)C`, the cytotoxicity at 10 µM was -109%.

`CO[C@H]1CCN(S(=O)(=O)c2cccs2)[C@H]1Cc1ccncc1`: the cytotoxicity at 10 µM is -75%.

For the molecule `Cc1nc(C(C)C)cc(N2CCC3(CCC(=O)N(CC4CC4)C3)CC2)n1`, the cytotoxicity at 10 µM was -2.99%.

For `CC(C)(C)c1n[nH]c(C2CN(C(=O)CCc3ccco3)CCO2)n1` (configuration not stated), the cytotoxicity at 10 µM was -8.24%.

Take `O=C(c1ccccc1)N1CCS(=O)(=O)[C@@H]2CCNCC[C@@H]21`: the cytotoxicity at 10 µM was -127%.

`CC(C)(C)c1noc(CCC(=O)NCC2CCS(=O)(=O)C2)n1` (configuration not stated): the cytotoxicity at 10 µM is -18.1%.

Consider `COc1ccnc(N2CCN(CC(=O)N3CCOCC3)CC2)n1`, for which the cytotoxicity at 10 µM is -7.37%.

`COc1ccc(NC(=O)Cn2nc(C)ccc2=O)cc1OC`: the cytotoxicity at 10 µM worked out at 1.57%.

Regarding `Cc1cccc(CN2C[C@@H]3CN(C(=O)c4ccco4)C[C@@H]3C2=O)n1`, the cytotoxicity at 10 µM was -0.42%.

For `Cc1cccc(NC(=O)N2CC(C(=O)NC(C)C)C3(CCOCC3)C2)c1` (configuration not stated), the cytotoxicity at 10 µM is -75%.

`CN(C)CCCNC(=O)c1nnsc1-c1ccccc1`: the cytotoxicity at 10 µM worked out at 5.75%.

Turning to `CN1[C@@H]2CC[C@H]1CN(C(=O)CCc1csc(N)n1)CC2`, the cytotoxicity at 10 µM was -0.0143%.

`CCOc1ccccc1-n1c(-c2cn(CC)nc2C)n[nH]c1=O`: the cytotoxicity at 10 µM was determined as 2.81%.

Consider `COc1ccc(-c2nc(CN3CCCC3Cn3cccn3)no2)cc1` (configuration not stated), for which the cytotoxicity at 10 µM is -1.89%.

For the molecule `COc1ccc(C(C(=O)O)N2CCC(Cn3cccn3)CC2)cc1F` (configuration not stated), the cytotoxicity at 10 µM amounted to 1.81%.

In the case of `CC(C)n1ccc(CN2CCN(c3cc(NC4CC4)nc(N)n3)CC2)c1`, the cytotoxicity at 10 µM is -1.45%.

Turning to `Cc1nc(CC(=O)N2CCCCC2c2ccn3ccnc3n2)cs1` (configuration not stated), the cytotoxicity at 10 µM was -13.4%.

Consider `O=C(NCCc1cc(F)ccc1F)NC(CO)c1ccccc1` (configuration not stated), for which the cytotoxicity at 10 µM was found to be 8.78%.

For the molecule `CCOC(=O)[C@]12CCCN(Cc3cccs3)C[C@H]1CN(CC(C)C)C2`, the cytotoxicity at 10 µM came out at 10.8%.

Regarding `COc1ccc(F)cc1Cn1nc(C(N)=O)ccc1=O`, the cytotoxicity at 10 µM was -2.52%.

Regarding `OCCN(Cc1cccnc1)c1ncc(Br)cn1`, the cytotoxicity at 10 µM stood at 9.68%.

As to `CC(C)(CNC(=O)COc1cccc(F)c1)C(N)=O`, the cytotoxicity at 10 µM is -4.89%.
